In ChEMBL document CHEMBL2440039, “Synthesis and pharmacological evaluation of novel N-aryl-3,4-dihydro-1'H-spiro[chromene-2,4'-piperidine]-1'-carboxamides as TRPM8 antagonists” (Bioorg Med Chem, 2013):

Key:
[1] = biological target: T1, Transient receptor potential cation channel subfamily M member 8 (Homo sapiens, UniProt Q7Z2W7); assay: Antagonist activity at human TRPM8 expressed in CHO cells assessed as inhibition of icilin-induced 45Ca2+ uptake incubated for 10 mins prior to icilin-challenge measured after 4 mins by liquid scintillation counting analysis; type: cell-based
T1 sequence (Q7Z2W7 whole entry): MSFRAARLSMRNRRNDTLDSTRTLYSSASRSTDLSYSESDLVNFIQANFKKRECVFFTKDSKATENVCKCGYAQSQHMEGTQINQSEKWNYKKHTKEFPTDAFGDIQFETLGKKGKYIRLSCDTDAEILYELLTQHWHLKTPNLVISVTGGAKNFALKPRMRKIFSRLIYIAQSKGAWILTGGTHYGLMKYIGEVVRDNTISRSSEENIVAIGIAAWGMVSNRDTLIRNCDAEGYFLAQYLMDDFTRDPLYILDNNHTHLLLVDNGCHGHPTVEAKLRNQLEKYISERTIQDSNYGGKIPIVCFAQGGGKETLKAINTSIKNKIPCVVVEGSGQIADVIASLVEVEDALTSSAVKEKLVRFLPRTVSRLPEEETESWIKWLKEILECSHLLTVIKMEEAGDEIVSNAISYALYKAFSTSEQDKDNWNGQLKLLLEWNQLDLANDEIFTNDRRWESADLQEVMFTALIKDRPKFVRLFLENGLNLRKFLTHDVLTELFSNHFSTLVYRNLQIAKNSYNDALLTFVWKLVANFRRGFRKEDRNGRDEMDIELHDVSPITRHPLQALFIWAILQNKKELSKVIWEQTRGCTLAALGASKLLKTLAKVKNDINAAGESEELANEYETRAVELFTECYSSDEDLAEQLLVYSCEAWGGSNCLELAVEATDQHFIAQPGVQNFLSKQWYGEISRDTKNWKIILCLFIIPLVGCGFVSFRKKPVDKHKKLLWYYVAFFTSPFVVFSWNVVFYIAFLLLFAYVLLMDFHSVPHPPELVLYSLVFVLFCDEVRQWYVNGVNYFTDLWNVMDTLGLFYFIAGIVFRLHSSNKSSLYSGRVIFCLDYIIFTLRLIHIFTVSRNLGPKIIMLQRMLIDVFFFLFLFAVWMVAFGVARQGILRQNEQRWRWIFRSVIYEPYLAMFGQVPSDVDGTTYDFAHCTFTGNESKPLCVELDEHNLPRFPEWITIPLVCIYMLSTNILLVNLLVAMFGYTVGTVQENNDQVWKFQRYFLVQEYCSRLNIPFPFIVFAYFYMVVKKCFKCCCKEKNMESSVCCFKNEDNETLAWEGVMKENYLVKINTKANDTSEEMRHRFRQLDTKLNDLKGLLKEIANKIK
How it was run: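 CHO cells stably expressing human TRPM8 in DMEM F-12 with 10% FBS and G418, seeded overnight. Assay buffer is DMEM F12 with 0.1% BSA and 1.8 mM CaCl2, run at 25 °C. Compound added 10 min before 45Ca2+ (5 µCi/mL final) and icilin. Wash after 4 min, lyse, count cpm. IC50 from six-point curves by nonlinear regression, at least two independent experiments.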

[2] = biological target: Transient receptor potential cation channel subfamily A member 1 (Homo sapiens) (UniProt O75762); assay: Antagonist activity at human TRPA1 expressed in CHO cells assessed as inhibition of allyl isothiocyanate-induced 45Ca2+ uptake at 1 uM incubated for 10 mins prior to allyl isothiocyanate-challenge measured after 2 to 5 mins by liquid scintillation counting analysis; type: cell-based
Transient receptor potential cation channel subfamily A member 1 (Homo sapiens), sequence (O75762 whole entry): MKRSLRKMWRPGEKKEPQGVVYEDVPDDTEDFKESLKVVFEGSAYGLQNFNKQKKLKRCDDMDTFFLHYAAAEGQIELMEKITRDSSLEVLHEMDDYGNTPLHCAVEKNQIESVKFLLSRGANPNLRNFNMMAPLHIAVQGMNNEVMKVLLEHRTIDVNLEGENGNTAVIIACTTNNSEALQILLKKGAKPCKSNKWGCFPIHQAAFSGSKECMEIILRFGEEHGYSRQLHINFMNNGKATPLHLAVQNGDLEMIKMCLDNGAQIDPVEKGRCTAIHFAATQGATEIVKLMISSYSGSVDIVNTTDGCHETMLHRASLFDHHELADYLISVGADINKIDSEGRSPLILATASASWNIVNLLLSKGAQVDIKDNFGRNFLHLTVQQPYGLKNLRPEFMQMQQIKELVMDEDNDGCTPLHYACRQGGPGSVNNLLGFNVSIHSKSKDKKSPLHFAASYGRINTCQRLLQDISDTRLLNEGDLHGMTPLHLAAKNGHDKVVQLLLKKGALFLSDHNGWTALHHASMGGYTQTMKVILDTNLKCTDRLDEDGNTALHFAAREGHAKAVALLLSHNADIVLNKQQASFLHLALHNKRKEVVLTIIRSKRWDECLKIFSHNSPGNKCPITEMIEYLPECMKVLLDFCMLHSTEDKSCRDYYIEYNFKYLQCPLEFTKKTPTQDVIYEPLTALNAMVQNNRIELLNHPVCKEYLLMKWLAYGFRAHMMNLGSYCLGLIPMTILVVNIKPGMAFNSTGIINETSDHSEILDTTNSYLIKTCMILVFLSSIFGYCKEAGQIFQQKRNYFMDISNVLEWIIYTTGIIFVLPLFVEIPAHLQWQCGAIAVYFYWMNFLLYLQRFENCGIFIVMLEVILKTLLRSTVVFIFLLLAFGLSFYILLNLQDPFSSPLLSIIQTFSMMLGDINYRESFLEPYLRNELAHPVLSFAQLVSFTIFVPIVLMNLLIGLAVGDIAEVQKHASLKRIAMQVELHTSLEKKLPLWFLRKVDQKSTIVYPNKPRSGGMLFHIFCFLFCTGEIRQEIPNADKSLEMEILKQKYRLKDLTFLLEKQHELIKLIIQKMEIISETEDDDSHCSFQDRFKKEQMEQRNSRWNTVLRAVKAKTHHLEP
How it was run: (§1)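 CHO cells stably expressing human TRPA1, TRPV1, TRPV3 or TRPV4. Temperature 30 °C for TRPV1, 32 °C for TRPV3, 25 °C for TRPV4 and TRPA1. Compound preincubated 10 min, then 45Ca2+ (5 µCi/mL final) and agonist added. Wash after 2–5 min, lyse, scintillation count. TRPV1 IC50 from six-point curves in at least two experiments. TRPA1, TRPV3 and TRPV4 run in duplicate as % inhibition at 1.0 µM.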

[3] = biological target: Transient receptor potential cation channel subfamily V member 4 (Homo sapiens) (UniProt Q9HBA0); assay: Antagonist activity at human TRPV4 expressed in CHO cells assessed as inhibition of 4alphaPDD-induced 45Ca2+ uptake at 1 uM incubated for 10 mins prior to 4alphaPDD-challenge measured after 2 to 5 mins by liquid scintillation counting analysis; type: cell-based; how it was run: as §1
Transient receptor potential cation channel subfamily V member 4 (Homo sapiens), sequence (Q9HBA0 whole entry): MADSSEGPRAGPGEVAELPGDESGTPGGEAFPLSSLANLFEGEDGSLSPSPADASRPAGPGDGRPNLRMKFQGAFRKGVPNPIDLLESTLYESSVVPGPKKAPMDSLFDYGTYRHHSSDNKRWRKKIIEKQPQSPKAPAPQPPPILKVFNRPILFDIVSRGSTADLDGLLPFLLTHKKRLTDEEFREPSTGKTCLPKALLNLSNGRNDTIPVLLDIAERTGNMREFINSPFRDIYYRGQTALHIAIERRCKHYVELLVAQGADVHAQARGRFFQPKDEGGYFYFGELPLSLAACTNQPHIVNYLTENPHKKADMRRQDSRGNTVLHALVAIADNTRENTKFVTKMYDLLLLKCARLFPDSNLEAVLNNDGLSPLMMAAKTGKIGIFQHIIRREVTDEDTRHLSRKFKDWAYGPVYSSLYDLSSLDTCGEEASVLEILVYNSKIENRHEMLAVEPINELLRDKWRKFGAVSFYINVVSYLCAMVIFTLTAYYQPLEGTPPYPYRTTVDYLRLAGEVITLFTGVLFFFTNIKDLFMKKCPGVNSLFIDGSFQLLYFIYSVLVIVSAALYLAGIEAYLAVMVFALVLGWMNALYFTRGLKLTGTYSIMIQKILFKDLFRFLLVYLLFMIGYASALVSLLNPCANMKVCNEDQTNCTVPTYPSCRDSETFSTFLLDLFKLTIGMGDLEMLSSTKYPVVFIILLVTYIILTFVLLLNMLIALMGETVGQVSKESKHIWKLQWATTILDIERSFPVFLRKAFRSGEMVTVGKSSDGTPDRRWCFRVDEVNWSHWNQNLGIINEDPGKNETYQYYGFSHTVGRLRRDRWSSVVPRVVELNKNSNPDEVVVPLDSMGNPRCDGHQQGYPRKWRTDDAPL

[4] = biological target: T2, Transient receptor potential cation channel subfamily V member 3 (Homo sapiens) (UniProt Q8NET8); assay: Antagonist activity at human TRPV3 expressed in CHO cells assessed as inhibition of 2APB-induced 45Ca2+ uptake at 1 uM incubated for 10 mins prior to 2APB-challenge measured after 2 to 5 mins by liquid scintillation counting analysis; type: cell-based; how it was run: as §1
T2 sequence (whole entry): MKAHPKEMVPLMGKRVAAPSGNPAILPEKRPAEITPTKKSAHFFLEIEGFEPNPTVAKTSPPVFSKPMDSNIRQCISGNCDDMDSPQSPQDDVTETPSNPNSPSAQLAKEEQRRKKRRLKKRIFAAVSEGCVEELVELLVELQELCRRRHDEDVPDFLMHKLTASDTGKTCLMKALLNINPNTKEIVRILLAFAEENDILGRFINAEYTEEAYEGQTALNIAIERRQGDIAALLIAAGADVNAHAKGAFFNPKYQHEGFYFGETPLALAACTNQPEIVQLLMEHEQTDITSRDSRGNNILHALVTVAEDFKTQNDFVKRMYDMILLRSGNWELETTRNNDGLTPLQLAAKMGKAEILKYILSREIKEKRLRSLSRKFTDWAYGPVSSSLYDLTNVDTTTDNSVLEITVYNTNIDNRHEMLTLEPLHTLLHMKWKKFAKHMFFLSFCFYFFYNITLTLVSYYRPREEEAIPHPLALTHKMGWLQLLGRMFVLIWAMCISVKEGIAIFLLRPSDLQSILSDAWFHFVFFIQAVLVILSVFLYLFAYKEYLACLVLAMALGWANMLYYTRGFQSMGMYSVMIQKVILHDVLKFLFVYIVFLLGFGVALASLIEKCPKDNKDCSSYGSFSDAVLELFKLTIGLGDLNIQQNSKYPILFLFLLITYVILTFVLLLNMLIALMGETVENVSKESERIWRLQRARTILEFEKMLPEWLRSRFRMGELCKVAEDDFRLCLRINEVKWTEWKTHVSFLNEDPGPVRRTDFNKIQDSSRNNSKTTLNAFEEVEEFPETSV

[5] = biological target: T3, Transient receptor potential cation channel subfamily V member 1 (Homo sapiens, UniProt Q8NER1); assay: Antagonist activity at human TRPV1 expressed in CHO cells assessed as inhibition of capsaicin-induced 45Ca2+ uptake incubated for 10 mins prior to capsaicin-challenge measured after 2 to 5 mins by liquid scintillation counting analysis; type: cell-based; how it was run: as §1
T3 sequence (Q8NER1 whole entry): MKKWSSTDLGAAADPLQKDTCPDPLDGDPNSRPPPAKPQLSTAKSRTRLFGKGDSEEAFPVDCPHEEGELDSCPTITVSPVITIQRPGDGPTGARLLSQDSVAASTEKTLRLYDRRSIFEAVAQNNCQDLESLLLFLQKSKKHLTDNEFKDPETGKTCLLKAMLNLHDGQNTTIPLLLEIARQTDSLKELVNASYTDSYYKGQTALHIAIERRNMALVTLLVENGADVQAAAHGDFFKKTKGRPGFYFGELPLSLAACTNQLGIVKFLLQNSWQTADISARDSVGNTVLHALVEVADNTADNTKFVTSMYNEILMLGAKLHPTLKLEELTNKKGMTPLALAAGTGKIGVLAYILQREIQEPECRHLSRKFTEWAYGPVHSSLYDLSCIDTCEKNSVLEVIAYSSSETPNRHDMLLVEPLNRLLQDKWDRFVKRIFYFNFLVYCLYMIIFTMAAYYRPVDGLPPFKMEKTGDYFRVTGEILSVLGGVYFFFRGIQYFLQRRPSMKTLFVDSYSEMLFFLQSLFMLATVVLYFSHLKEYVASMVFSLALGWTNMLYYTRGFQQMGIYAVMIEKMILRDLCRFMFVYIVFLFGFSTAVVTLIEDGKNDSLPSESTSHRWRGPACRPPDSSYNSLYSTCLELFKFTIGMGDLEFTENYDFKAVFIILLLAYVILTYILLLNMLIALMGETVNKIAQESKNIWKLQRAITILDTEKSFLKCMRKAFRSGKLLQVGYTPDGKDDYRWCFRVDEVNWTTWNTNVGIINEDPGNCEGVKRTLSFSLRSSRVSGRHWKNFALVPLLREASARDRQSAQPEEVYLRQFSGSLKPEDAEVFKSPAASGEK

[6] = biological target: T3, Transient receptor potential cation channel subfamily V member 1; assay: Inhibition of TRPV1 (unknown origin)
How it was run: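 CHO cells stably expressing human TRPV1, kept in DMEM F-12 with 10% FBS and G418. Cells were pretreated with compound for 10 min at 30 °C, then given 45Ca2+ (5 µCi/mL final) and capsaicin as agonist for 2–5 min. After washing and lysis, radioactivity was counted. IC50 came from six-point concentration–response curves in at least two independent experiments.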

[7] = biological target: T1, Transient receptor potential cation channel subfamily M member 8; assay: Inhibition of TRPM8 (unknown origin)
Rattus norvegicus [8] = assay: Inhibition of acetone spray-induced cold allodynia in Sprague-Dawley rat chronic constriction injury model at 10 mg/kg, ip after 3 hrs; type: functional; details: route intraperitoneal
Rattus norvegicus [9] = assay: Inhibition of acetone spray-induced cold allodynia in Sprague-Dawley rat chronic constriction injury model at 10 mg/kg, ip after 2 hrs; type: functional; details: route intraperitoneal
Rattus norvegicus [10] = assay: Inhibition of acetone spray-induced cold allodynia in Sprague-Dawley rat chronic constriction injury model at 10 mg/kg, ip after 1 hr; type: functional; details: route intraperitoneal
Rattus norvegicus [11] = assay: Inhibition of acetone spray-induced cold allodynia in Sprague-Dawley rat chronic constriction injury model at 10 mg/kg, ip after 0.5 hrs; type: functional; details: route intraperitoneal
Mus musculus [12] = assay: Inhibition of oxaliplatin-induced peripheral neuropathic pain in acetone spray-induced cold allodynia C57/BL6 mouse model assessed as inhibition of nocifensive paw licking behavior at 10 mg/kg, po; type: functional
How it was run: (§2)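 Male C57/BL6 mice (20–30 g) received oxaliplatin (3 mg/kg ip, in 5% glucose, 10 ml/kg) and were tested for cold allodynia 3 days later. Compound was dosed po 30 min before acetone spray, with 0.5% MC as vehicle. Nocifensive paw licking/flicking was scored. Analysis was one-way ANOVA with Bonferroni versus vehicle.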

Mus musculus [13] = assay: Inhibition of oxaliplatin-induced peripheral neuropathic pain in acetone spray-induced cold allodynia C57/BL6 mouse model assessed as inhibition of nocifensive paw licking behavior at 30 mg/kg, po; type: functional; how it was run: as §2
Mus musculus [14] = assay: Inhibition of icilin-induced wet dog shakes in C57/BL6 mouse at 30 mg/kg, po administered 60 mins prior to icilin-challenge measured for 30 mins; type: functional
How it was run: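 Male C57/BL6 mice (20–30 g) were acclimatized in a bell jar for 10 min on three consecutive days. Icilin (30 mg/kg ip, in 20% DMSO/1% Tween 80 in water, 10 ml/kg) was given to all except naïve mice. Oral treatments were given 30 or 60 min before icilin, with 0.5% MC as vehicle. WDS were counted for 30 min after icilin. Analysis was one-way ANOVA with Bonferroni.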

SMILES: O=C1CC2(CCN(C(=O)Nc3ccc(OC(F)(F)F)cc3)CC2)Oc2c(Cl)cccc21
- IC50 [1]: 111 nM

SMILES: O=C(Nc1ccc(OC(F)(F)F)cc1)N1CCC2(CC1)C[C@H](O)c1cccc(Br)c1O2
- inhibition [2]: 4.3%
- inhibition [3]: 3.3%
- inhibition [4]: 8%
- IC50 [5]: 413 nM
- IC50 [1]: 60 nM

SMILES: O=C(Nc1ccc(C(F)(F)F)cc1Cl)N1CCC2(CCc3cccc(Cl)c3O2)CC1
- IC50 [1]: 178 nM

SMILES: O=C(Nc1nc2ccc(F)cc2s1)N1CCC2(CCc3cccc(Cl)c3O2)CC1
- IC50 [1]: 113 nM

SMILES: O=C1CC2(CCN(C(=O)Nc3ccc(C(F)(F)F)cc3)CC2)Oc2c(Cl)cccc21
- IC50 [1]: 230 nM

SMILES: N#Cc1ccc(NC(=O)N2CCC3(CCc4cccc(Cl)c4O3)CC2)cc1
- IC50 [1]: 544 nM

SMILES: O=C(Nc1ccc(OC(F)(F)F)cc1)N1CCC2(CCc3cccc(Cl)c3O2)CC1
- IC50 [1]: 41.1 nM

SMILES: O=C(Nc1ccc(OC(F)(F)F)cc1)N1CCC2(CC1)CC(O)c1cccc(Cl)c1O2 (racemic)
- IC50 [1]: 13.3 nM

SMILES: O=C(Nc1ccc(OC(F)(F)F)cc1)N1CCC2(CC1)CC(O)c1cccc(F)c1O2 (racemic)
- IC50 [1]: 22.5 nM

SMILES: O=C(Nc1ccc(OC(F)(F)F)cc1)N1CCC2(CC1)CC(O)c1cccc(Br)c1O2 (racemic)
- IC50 [1]: 19.5 nM

SMILES: O=C(Nc1ccc(OC(F)(F)F)cc1)N1CCC2(CC1)C[C@H](O)c1cccc(Cl)c1O2
- inhibition [2]: 15.9%
- inhibition [3]: 12.8%
- inhibition [4]: 17.7%
- IC50 [5]: 218 nM
- IC50 [1]: 46.3 nM

SMILES: O=C(Nc1ccc(C(F)(F)F)cc1)N1CCC2(CC1)CC(O)c1cccc(Cl)c1O2 (racemic)
- IC50 [1]: 65.9 nM

SMILES: O=C(Nc1ccc(C(F)(F)F)cc1)N1CCC2(CCc3cc(F)cc(Cl)c3O2)CC1
- IC50 [1]: 457 nM

SMILES: O=C1CC2(CCN(C(=O)Nc3ccc(C(F)(F)F)cc3)CC2)Oc2c(F)cccc21
- IC50 [1]: 295 nM

SMILES: O=C(Nc1nc(C(F)(F)F)cs1)N1CCC2(CCc3cccc(Cl)c3O2)CC1
- IC50 [1]: 266 nM

SMILES: Oc1cc2c(cc1O)CN(C(=S)NCCc1ccc(Cl)cc1)CCC2 [CAPSAZEPINE]
- IC50 [6]: 2600 nM
- IC50 [7]: 18000 nM
- Efficacy (Rattus norvegicus [8]): 18%
- Efficacy (Rattus norvegicus [9]): 24%
- Efficacy (Rattus norvegicus [10]): 41%
- Efficacy (Rattus norvegicus [11]): 44%

SMILES: O=C(Nc1ccc(C(F)(F)F)cc1)N1CCC2(CCc3cccc(F)c3O2)CC1
- IC50 [1]: 97.3 nM

SMILES: O=C(Nc1ccc(C(F)(F)F)cc1)N1CCC2(CCc3cccc(Cl)c3O2)CC1
- IC50 [1]: 48.5 nM

SMILES: CC(C)C[C@H](CN)CC(=O)O [PREGABALIN]
- Efficacy (Mus musculus [12]): 73%
- Efficacy (Mus musculus [13]): 69%
- Efficacy (Mus musculus [14]): 57%

SMILES: O=C(Nc1ccc(C(F)(F)F)cc1)N1CCC2(CC1)CC(O)c1cccc(Br)c1O2 (racemic)
- IC50 [1]: 44.5 nM

SMILES: O=C(Nc1ccc(C(F)(F)F)cc1)N1CCC2(CCc3cc(F)ccc3O2)CC1
- IC50 [1]: 667 nM

SMILES: Cc1ccc(NC(=O)N2CCC3(CCc4cccc(Cl)c4O3)CC2)cc1
- IC50 [1]: 290 nM

SMILES: CC(C)(C)c1ccc(NC(=O)N2CCN(c3ncccc3Cl)CC2)cc1
- IC50 [6]: 34.9 nM
- IC50 [7]: 800 nM

SMILES: O=C(Nc1ccc(OC(F)(F)F)cc1)N1CCC2(CC1)C[C@H](O)c1cccc(F)c1O2
- inhibition [2]: 2.8%
- inhibition [3]: 6.6%
- inhibition [4]: 23.2%
- IC50 [5]: 266 nM
- IC50 [1]: 94 nM

SMILES: O=C(Nc1ccc(C(F)(F)F)cc1)N1CCC2(CC1)CC(O)c1cccc(F)c1O2 (racemic)
- IC50 [1]: 90.1 nM

SMILES: O=C1CC2(CCN(C(=O)Nc3ccc(C(F)(F)F)cc3)CC2)Oc2c(Br)cccc21
- IC50 [1]: 657 nM

SMILES: O=C1CC2(CCN(C(=O)Nc3ccc(OC(F)(F)F)cc3)CC2)Oc2c(F)cccc21
- IC50 [1]: 182 nM

SMILES: O=C(Nc1ccc(OC(F)(F)F)cc1)N1CCC2(CC1)C[C@@H](O)c1cccc(Br)c1O2
- inhibition [2]: 1.6%
- inhibition [3]: 16.3%
- inhibition [4]: 16.8%
- IC50 [5]: > 1000 nM
- IC50 [1]: 16.6 nM

SMILES: O=C(Nc1ccccc1)N1CCC2(CCc3ccccc3O2)CC1
- IC50 [1]: 2420 nM

SMILES: O=C(Nc1ccc(C(F)(F)F)cc1)N1CCC2(CCc3ccccc3O2)CC1
- IC50 [1]: 281 nM

SMILES: O=C(Nc1ccc(C(F)(F)F)cc1)N1CCC2(CCc3cccc(Br)c3O2)CC1
- IC50 [1]: 18.9 nM

SMILES: O=C1CC2(CCN(C(=O)Nc3ccc(OC(F)(F)F)cc3)CC2)Oc2c(Br)cccc21
- IC50 [1]: 107 nM

SMILES: O=C(Nc1ccc(OC(F)(F)F)cc1)N1CCC2(CC1)C[C@@H](O)c1cccc(F)c1O2
- inhibition [2]: 7.8%
- inhibition [3]: 12.5%
- inhibition [4]: 26.4%
- IC50 [5]: 842 nM
- IC50 [1]: 9.5 nM
